Assay results collected from several papers.
Compare with care: the assays were run in different laboratories.
Target: Beta-adrenergic receptor kinase 1 (GRK2, Homo sapiens, UniProt P25098)
One construct used (P25098 1-689): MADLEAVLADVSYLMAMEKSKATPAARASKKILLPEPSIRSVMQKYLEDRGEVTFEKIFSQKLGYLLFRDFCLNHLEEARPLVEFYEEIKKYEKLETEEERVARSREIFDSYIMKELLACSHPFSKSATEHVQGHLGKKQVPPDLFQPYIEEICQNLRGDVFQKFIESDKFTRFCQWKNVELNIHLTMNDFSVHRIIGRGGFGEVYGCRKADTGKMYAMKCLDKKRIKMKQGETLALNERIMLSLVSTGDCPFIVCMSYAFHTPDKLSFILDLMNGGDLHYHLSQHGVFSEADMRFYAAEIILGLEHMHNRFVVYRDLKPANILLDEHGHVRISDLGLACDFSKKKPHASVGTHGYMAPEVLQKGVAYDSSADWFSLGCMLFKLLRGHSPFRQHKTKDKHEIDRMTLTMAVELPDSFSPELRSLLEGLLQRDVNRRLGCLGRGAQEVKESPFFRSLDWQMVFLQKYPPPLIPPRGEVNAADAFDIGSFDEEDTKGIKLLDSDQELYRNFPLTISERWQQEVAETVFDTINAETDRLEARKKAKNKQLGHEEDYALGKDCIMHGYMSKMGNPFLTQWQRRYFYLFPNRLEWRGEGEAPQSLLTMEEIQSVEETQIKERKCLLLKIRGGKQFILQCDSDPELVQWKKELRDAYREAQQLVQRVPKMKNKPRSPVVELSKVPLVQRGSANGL

CCCCNc1ncc2c(-c3ccc(F)cc3)nn(C[C@H]3CC[C@H](N)CC3)c2n1 — inhibition (target engagement in cells; inhibitor; chemoproteomics; 20 mM): -6.2%
CCc1ccccc1C(=O)Nc1n[nH]c2c(C)c(F)c(C3C(C#N)=C(C)N(C)C(C)=C3C#N)cc12 — remaining binding (cell-free assay; competition with immobilised ligand; 1 µM): 100%
Cc1ccc(C(=O)NCc2ccsc2)cc1C#Cc1cn(C(C)C)c2ncnc(N)c12 — activity vs control (enzyme activity; inhibitor; 1 µM): 101%
CCCS(=O)(=O)Nc1ccc(F)c(C(=O)c2c[nH]c3ncc(-c4ccc(Cl)cc4)cc23)c1F — inhibition (enzyme activity; inhibitor; 1 µM): < 20%
COc1cc(Cl)c(C(=O)N[C@@H](CN[C@H]2CC[C@@H](N)CC2)Cc2ccc(C#N)cc2)cc1-c1ccc(CN[C@H](C)c2ccc(C)cc2)o1 — remaining activity (enzyme activity; inhibitor; 1 µM): 105%
O=C1NC(=O)c2cc(Nc3ccc(F)cc3)c(Nc3ccc(F)cc3)cc21 — remaining signal (cell-free assay; 0.5 µM): 104%
COc1cc2ncnc(Nc3ccc(Oc4ccccc4)c(C)c3C)c2cc1OC — inhibition (enzyme activity; inhibitor; 1 µM): -2%
O=C(O)[C@H]1[C@H](Cn2nnc3ccccc3c2=O)CC[C@@H]1C(=O)c1ccc(OCCC2CCOCC2)cc1 — remaining binding (cell-free assay; competition with immobilised ligand; 1 µM): 61%
COc1cccc2c(NCc3ccccc3)nc(-n3c(N)nc4ccccc43)nc12 — inhibition (target engagement in cells; inhibitor; chemoproteomics; 20 mM): -14.5%
O=C(NS(=O)(=O)c1ccc(NCC2CCOCC2)c([N+](=O)[O-])c1)c1ccc(N2CCN(Cc3ccc(C(F)(F)F)cc3-c3ccc(Cl)cc3)CC2)cc1Oc1cnc2[nH]ccc2c1 — remaining binding (cell-free assay; competition with immobilised ligand; 1 µM): 91%
O=C(Nc1cnn(-c2csc(C(=O)NC3COC3)c2)c1)Nc1ccccc1Cl — remaining activity (enzyme activity; inhibitor; 5 µM): 96.1%
O=C1Nc2ccc(Cl)cc2C1=Cc1cc(Cl)c(O)c(Cl)c1 — remaining signal (cell-free assay; 0.5 µM): 93.4%
Nc1ncnc2occ(-c3ccc(NC(=O)Nc4cc(C(F)(F)F)ccc4F)cc3)c12 — remaining signal (cell-free assay; inhibitor; 20 µM): 81%
C[C@H](NC(=O)c1cnc2n1[C@](C)(Cc1ccc(C#N)cc1)C(=O)N2c1cc(Cl)c(F)c(Cl)c1)C(=O)NC1(c2ccccn2)CC1 — remaining binding (cell-free assay; competition with immobilised ligand; 1 µM): 100%
N[C@H]1CCN(c2nccc(-c3cnn4ncccc34)n2)C1 — remaining binding (binding; competition with immobilised ligand; 1 µM): 80%
CC(C)(C)c1nc(-c2cccc(NS(=O)(=O)c3c(F)cccc3F)c2F)c(-c2ccnc(N)n2)s1 — remaining activity (enzyme activity; inhibitor; radiometric; 1 µM): 95%
